From paper PMC4661106 (Bioorganic & medicinal chemistry, 2015)

Assays:
[1] = molecular target: T1, HIV-1 PR (Human immunodeficiency virus type 1 group M subtype B, UniProt P04585); type: biochemical
[2] = tested on: MT-4 cells; assay: Endpoint cytotoxicity assay, viable cells by trypan-blue dye exclusion; type: cell-based; conditions: three days, Figure 5; for general cytotoxicity to MT-4 cells: at 100 μM; for general cytotoxicity: tolerated by MT-4 cells: up to 50 μM
How it was run: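 Uninfected MT-4 cells were seeded at 2 × 10^5 cells/ml, in triplicate, in medium with carrier only or test compound at 10, 50 or 100 μM. Compounds were dissolved in DMSO and diluted in medium to a final DMSO of 0.25%. Incubation was 37 °C, 5% CO2. After three days, viable cells were counted by trypan-blue dye exclusion.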

[3] = tested on: HIV replication in TZM-bl cells; assay: Viral replication inhibition assay, luciferase reporter; type: cell-based; conditions: doses of 50 μM or higher, MOI = 0.01
How it was run: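 TZM-bl cells (HeLa-derived; CD4, CCR5, CXCR4; tat-driven luciferase) were seeded at 1×10^4 cells/mL and incubated overnight. The medium was then replaced with replication-competent pNL4-3 HIV or mock, in medium with carrier or test compound at final 25, 50 or 100 μM. Final DMSO was 0.25%. Conditions were run in triplicate. On the indicated days post infection, cells were PBS-washed and luciferase was read. RLU was expressed relative to the untreated control.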

[4] = molecular target: T1, HIV-1 PR; assay: Michaelis-Menten kinetics, mode of inhibition; type: biochemical; conditions: Michaelis-Menten analysis, Figure 4
[5] = Compound solubility; type: physicochemical

SMILES	Ki [1] [µM]	further results
CCC(C)[C@@H]1N=C(C)c2ccc(C(=O)OC(C)(C)C)cc2NC1=O (stereo in doubt) [Compound 6e, (S)-tert-Butyl 3-((R)-sec-butyl)-5-methyl-2-oxo-2,3-dihydro-1H-benzo[e][1,4]diazepine-8-carboxylate]	> 200	–
CC1=NCC(=O)Nc2cc(C(=O)OC(C)(C)C)ccc21 [Compound 6a, tert-Butyl 5-methyl-2-oxo-2,3-dihydro-1H-benzo[e][1,4]diazepine-8-carboxylate]	> 200	–
CC1=N[C@@H](C)C(=O)Nc2cc(C(=O)OC(C)(C)C)ccc21 [Compound 6b, (S)-tert-Butyl 3,5-dimethyl-2-oxo-2,3-dihydro-1H-benzo[e][1,4]diazepine-8-carboxylate]	> 200	–
CC1=N[C@H](CC(C)C)C(=O)Nc2cc(C(=O)OC(C)(C)C)ccc21 [Compound 6d, (R)-tert-Butyl 3-isobutyl-5-methyl-2-oxo-2,3-dihydro-1H-benzo[e][1,4]diazepine-8-carboxylate]	> 200	–
CC1=N[C@@H](C)C(=O)Nc2cc(C(=O)O)ccc21 [Compound 7b, (S)-3,5-Dimethyl-2-oxo-2,3-dihydro-1H-benzo[e][1,4]diazepine-8-carboxylic acid]	> 200	–
CC1=N[C@@H](CC(C)C)C(=O)Nc2cc(C(=O)O)ccc21 [Compound 7c, (S)-3-Isobutyl-5-methyl-2-oxo-2,3-dihydro-1H-benzo[e][1,4]diazepine-8-carboxylic acid]	> 200	–
CC1=N[C@H](CC(C)C)C(=O)Nc2cc(C(=O)O)ccc21 [Compound 7d, (R)-3-Isobutyl-5-methyl-2-oxo-2,3-dihydro-1H-benzo[e][1,4]diazepine-8-carboxylic acid]	> 200	–
CC1=N[C@@H](Cc2ccccc2)C(=O)Nc2cc(C(=O)O)ccc21 [Compound 7f, (S)-3-Benzyl-5-methyl-2-oxo-2,3-dihydro-1H-benzo[e][1,4]diazepine-8-carboxylic acid]	> 200	–
CC1=N[C@H](Cc2ccccc2)C(=O)Nc2cc(C(=O)O)ccc21 [Compound 7g, (R)-3-benzyl-5-methyl-2-oxo-2,3-dihydro-1H-benzo[e][1,4]diazepine-8-carboxylic acid]	> 200	–
CC1=N[C@H](CC(C)C)C(=O)N(Cc2ccccc2)c2cc(C(=O)OC(C)(C)C)ccc21 [Compound 8h, (R)-tert-Butyl 1-benzyl-3-isobutyl-5-methyl-2-oxo-2,3-dihydro-1H-benzo[e][1,4]diazepine-8-carboxylate]	> 200	–
CC1=N[C@H](CC(C)C)C(=O)N(Cc2ccncc2)c2cc(C(=O)OC(C)(C)C)ccc21 [Compound 8m, (R)-tert-Butyl 3-isobutyl-5-methyl-2-oxo-1-(pyridin-4-ylmethyl)-2,3-dihydro-1H-benzo[e][1,4]diazepine-8-carboxylate]	> 200	–
CCCCCCCCCCNC(=O)CN1C(=O)[C@@H](CC(C)C)N=C(C)c2ccc(C(=O)OC(C)(C)C)cc21 [Compound 8o, (R)-tert-Butyl 3-isobutyl-5-methyl-2-oxo-1-(2-oxo-2-(decylamino)ethyl)-2,3-dihydro-1H-benzo[e][1,4]diazepine-8-carboxylate]	> 200	–
CCCCCCNC(=O)CN1C(=O)[C@@H](CC(C)C)N=C(C)c2ccc(C(=O)OC(C)(C)C)cc21 [Compound 8q, (R)-tert-Butyl 3-isobutyl-5-methyl-2-oxo-1-(2-oxo-2-(hexylamino)ethyl)-2,3-dihydro-1H-benzo[e][1,4]diazepine-8-carboxylate]	> 200	–
CC1=N[C@H](CC(C)C)C(=O)N(CC(=O)N2CCN(C(=O)OCc3ccccc3)CC2)c2cc(C(=O)OC(C)(C)C)ccc21 [Compound 8s, (R)-tert-Butyl 1-(2-(4-((benzyloxy)carbonyl)piperazin-1-yl)-2-oxoethyl)-3-isobutyl-5-methyl-2-oxo-2,3-dihydro-1H-benzo[e][1,4]diazepine-8-carboxylate]	> 200	–
CC1=N[C@H](CC(C)C)C(=O)N(CC(=O)N2CCN(C(=O)OCC3c4ccccc4-c4ccccc43)CC2)c2cc(C(=O)OC(C)(C)C)ccc21 [Compound 8t, (R)-tert-Butyl 1-(2-(4-(((9H-fluoren-9-yl)methoxy)carbonyl)piperazin-1-yl)-2-oxoethyl)-3-isobutyl-5-methyl-2-oxo-2,3-dihydro-1H-benzo[e][1,4]diazepine-8-carboxylate]	> 200	–
CC1=N[C@H](CC(C)C)C(=O)N(Cc2ccc(C3CCCCC3)cc2)c2cc(C(=O)O)ccc21 [Compound 9d, (R)-1-(4-Cyclohexylbenzyl)-3-isobutyl-5-methyl-2-oxo-2,3-dihydro-1H-benzo[e][1,4]diazepine-8-carboxylic acid]	–	general cytotoxicity to MT-4 cells [2]: particularly cytotoxic; general cytotoxicity: tolerated by MT-4 cells [2]: tolerated; inhibition of HIV replication within cells (RLU relative to control) [3]: appeared to inhibit HIV replication
CC1=N[C@H](CC(C)C)C(=O)N(Cc2ccccc2)c2cc(C(=O)O)ccc21 [Compound 9h, (R)-1-Benzyl-3-isobutyl-5-methyl-2-oxo-2,3-dihydro-1H-benzo[e][1,4]diazepine-8-carboxylic acid]	> 200	–
CC1=N[C@H](CC(C)C)C(=O)N(Cc2ccc(-c3ccccc3)cc2)c2cc(C(=O)O)ccc21 [Compound 9j, (R)-1-([1,1′-Biphenyl]-4-ylmethyl)-3-isobutyl-5-methyl-2-oxo-2,3-dihydro-1H-benzo[e][1,4]diazepine-8-carboxylic acid]	–	general cytotoxicity to MT-4 cells [2]: particularly cytotoxic; general cytotoxicity: tolerated by MT-4 cells [2]: tolerated; inhibition of HIV replication within cells (RLU relative to control) [3]: appeared to inhibit HIV replication
CC1=N[C@H](CC(C)C)C(=O)N(CC(C)C)c2cc(C(=O)O)ccc21 [Compound 9k, (R)-1,3-Diisobutyl-5-methyl-2-oxo-2,3-dihydro-1H-benzo[e][1,4]diazepine-8-carboxylic acid]	> 200	–
CC1=N[C@H](CC(C)C)C(=O)N(CC(=O)O)c2cc(C(=O)O)ccc21 [Compound 9l, (R)-1-(Carboxymethyl)-3-isobutyl-5-methyl-2-oxo-2,3-dihydro-1H-benzo[e][1,4]diazepine-8-carboxylic acid]	> 200	–
CC1=N[C@H](CC(C)C)C(=O)N(Cc2ccncc2)c2cc(C(=O)O)ccc21 [Compound 9m, (R)-3-Isobutyl-5-methyl-2-oxo-1-(pyridin-4-ylmethyl)-2,3-dihydro-1H-benzo[e][1,4]diazepine-8-carboxylic acid]	> 200	–
CCCCCCCCCCNC(=O)CN1C(=O)[C@@H](CC(C)C)N=C(C)c2ccc(C(=O)O)cc21 [Compound 9o, (R)-3-Isobutyl-5-methyl-2-oxo-1-(2-oxo-2-(decylamino)ethyl)-2,3-dihydro-1H-benzo[e][1,4]diazepine-8-carboxylic acid]	–	mode of inhibition [4]: competitive inhibitor; general cytotoxicity to MT-4 cells [2]: particularly cytotoxic; general cytotoxicity: tolerated by MT-4 cells [2]: tolerated; inhibition of HIV replication within cells (RLU relative to control) [3]: appeared to inhibit HIV replication; solubility [5]: poor solubility
CCCCCCCCCCCCCCCCNC(=O)CN1C(=O)[C@@H](CC(C)C)N=C(C)c2ccc(C(=O)O)cc21 [Compound 9p, (R)-3-isobutyl-5-methyl-2-oxo-1-(2-oxo-2-(hexadecylamino)ethyl)-2,3-dihydro-1H-benzo[e][1,4]diazepine-8-carboxylic acid]	–	general cytotoxicity to MT-4 cells [2]: particularly cytotoxic; general cytotoxicity: tolerated by MT-4 cells [2]: All but 9p were tolerated; inhibition of HIV replication within cells (RLU relative to control) [3]: appeared to inhibit HIV replication
CC1=N[C@H](CC(C)C)C(=O)N(CC(=O)N2CCNCC2)c2cc(C(=O)O)ccc21 [Compound 9r, (R)-3-Isobutyl-5-methyl-2-oxo-1-(2-oxo-2-(piperazin-1-yl)ethyl)-2,3-dihydro-1H-benzo[e][1,4]diazepine-8-carboxylic acid]	> 200	–
